Experiments:
Type in all cases: functional
Rattus norvegicus [1] = organism: Rattus norvegicus; experiment: Ability to inhibit the uptake of dopamine [3H]DA in to rat brain synaptosomes
In short: (§1)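 Crude S1 synaptosomes from male Sprague–Dawley rat frontal/temporal cortex and striatum (sucrose–Tris–glucose, pH 7.4; 1000g, 15 min, 4 °C). Five drug levels, triplicate, with [3H]DA 25 nM or [3H]l-NE 50 nM final, in pargyline-containing Tris saline buffer. Preincubation 5 min, then 5 min uptake at 37 °C. Filtered, counted by scintillation, 0 °C uptake subtracted. IC50 read from sigmoidal fit.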

Rattus norvegicus [2] = organism: Rattus norvegicus; experiment: Ability to inhibit the uptake of norepinephrine [3H]-NE in to rat brain synaptosomes; in short: as §1
[3] = Eudisimic ratio for DA uptake is the ratio of the IC50 values l-isomer and d-isomer
In short: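 Eudismic ratio: IC50 of the l-isomer divided by IC50 of the d-isomer for each enantiomeric pair. IC50s came from rat synaptosomal [3H]DA or [3H]l-NE uptake, with five drug concentrations in triplicate and 5 min at 37 °C.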

Compound	IC50 (Rattus norvegicus [1]) [nM]	IC50 (Rattus norvegicus [2]) [nM]	Eudismic ratio [3]
COC(=O)[C@H](c1ccc(OC)cc1)[C@H]1CCCCN1	205	73	17.5
COC(=O)[C@@H](c1ccc(OC)cc1)[C@@H]1CCCCN1	3590	1300	–
COC(=O)[C@@H](c1ccc(Br)cc1)[C@@H]1CCCCN1	408	248	–
COC(=O)[C@H](c1ccc(Br)cc1)[C@H]1CCCCN1	22.5	9.34	–
COC(=O)[C@@H](c1ccccc1)[C@@H]1CCCCN1	1470	876	–
COC(=O)[C@H](c1ccccc1)[C@H]1CCCCN1 [DEXMETHYLPHENIDATE]	171	128	–
COC(=O)C(c1ccccc1)C1CCCCN1 (racemic) [METHYLPHENIDATE]	438	171	–

Reference: ChEMBL document CHEMBL1131474, “Asymmetric synthesis and pharmacology of methylphenidate and its para-substituted derivatives” (J Med Chem, 1998)
